# Laboratory results published in ChEMBL document CHEMBL4732112, “Synthesis and in vitro evaluation of novel spiroketopyrazoles as acetyl-CoA carboxylase inhibitors and potential antitumor agents” (Eur J Med Chem, 2021).
# pIC50: −log10 of the molar value. Active and inactive are the calls of the source. The rule behind the calls is not given here.
# Tests used:
# HepG2 [1] = experiment: Cell cycle arrest in human HepG2 cells assessed as reduction in CDK4 expression at 10 uM measured after 48 hrs by Western blot analysis relative to control; type: functional; design: scale not given: the % may be the effect or the level left
# How it was run: (§1)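 HepG2 cells treated for 48 h and lysed. Lysates cleared at 12000 rpm for 15 min and protein measured by BCA. Run on SDS-PAGE, transferred to PVDF, blocked in 5% BSA, primary antibody at 4 °C overnight, then DyLight 800 secondary. Infrared imaging and densitometry against β-actin. Mean ± SD, n=3.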
# HepG2 [2] = experiment: Cell cycle arrest in human HepG2 cells assessed as reduction in CDK4 expression measured after 48 hrs by Western blot analysis; type: functional, cell-based; settings: dose 1-10 µM; how it was run: as §1
# Acetyl-CoA carboxylase 1 [3] = target: T1, Acetyl-CoA carboxylase 1 (Homo sapiens, UniProt Q13085); experiment: Inhibition of ACC1 in human HepG2 cells assessed as reduction in intracellular malonyl-CoA level at 10 uM measured after 48 hrs by ELISA relative to control; type: cell-based
# How it was run: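 HepG2 cells plated and exposed to the compound at several concentrations for 48 h. Cells washed with PBS, lysed in 1% Triton X-100 and spun 12000 rpm, 4 °C, 15 min. Malonyl-CoA measured by ELISA kit and triglyceride by GPO-POP kit, each normalised to BCA protein. Reported relative to control, mean ± SD, n=3.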
# MDA-MB-231 [4] = experiment: Antiproliferative activity against human MDA-MB-231 cells assessed as cell growth inhibition at 10 uM after 72 hrs by MTT assay relative to control; type: functional; settings: read-out: GI
# How it was run: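 Cells were DMEM/10% FBS cultures at 37 °C, 5% CO2, seeded at 3×10^3 per well and exposed for 72 h after 24 h attachment. Read-out was MTT with formazan in DMSO and absorbance at 550 nm, expressed as inhibition rate versus control.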
# HepG2 [5] = experiment: Induction of apoptosis in human HepG2 cells assessed as late apoptotic cells at 5 uM measured after 48 hrs by Annexin V-FITC/propidium iodide staining based flow cytometry (reference value: 0.19%); type: functional
# How it was run: (§2)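 HepG2 cells incubated with the stated concentrations for 48 h, harvested, and stained with Annexin V-FITC and propidium iodide protected from light. Viable, early apoptotic, late apoptotic and necrotic fractions quantified by flow cytometry. Mean ± SD, n=3.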
# HepG2 [6] = experiment: Antiproliferative activity against human HepG2 cells assessed as combination index at 0.7 uM measured after 72 hrs in presence of 1.4 uM doxorubicin by MTT assay; type: functional
# Acetyl-CoA carboxylase 1 [7] = target: T1, Acetyl-CoA carboxylase 1; experiment: Inhibition of recombinant human C-terminal His-tagged ACC1 (1 to 2383 residues) expressed in baculovirus infected Sf9 insect cells at 0.1 uM preincubated for 15 mins followed by substrate addition and measured after 60 mins by ADP-glo luminescence assay relative to control
# HepG2 [8] = experiment: Induction of apoptosis in human HepG2 cells assessed as early apoptotic cells at 5 uM measured after 48 hrs by Annexin V-FITC/propidium iodide staining based flow cytometry (reference value: 4.03%); type: functional; how it was run: as §2
# HepG2 [9] = experiment: Antiproliferative activity against human HepG2 cells assessed as reduction in cell viability measured after 72 hrs in presence of doxorubicin by MTT assay; type: functional, cell-based; settings: dose 0.0875-1.4 µM
# HepG2 [10] = experiment: Cell cycle arrest in human HepG2 cells assessed as accumulation at G0/G1 phase measured after 48 hrs by propidium iodide staining based flow cytometry; type: functional; settings: dose 1-10 µM
# HepG2 [11] = experiment: Induction of apoptosis in human HepG2 cells assessed as increase in caspase-3 activation at 1 to 10 uM measured after 48 hrs by Western blot analysis; type: functional, cell-based; settings: dose 1-10 µM
# How it was run: (§3)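 Western blots for Bcl-2, Bax, cleaved caspase-3 and cleaved PARP in HepG2 cells after 48 h treatment (1, 5, 10 μM for PARP). Lysates cleared, protein quantified by BCA, run on SDS-PAGE to PVDF, blocked in 5% BSA, primary overnight at 4 °C, DyLight 800 secondary. Infrared scanning and densitometry normalized to β-actin. Mean ± SD, n=3.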
# HepG2 [12] = experiment: Induction of apoptosis in human HepG2 cells assessed as early apoptotic cells at 1 uM measured after 48 hrs by Annexin V-FITC/propidium iodide staining based flow cytometry (reference value: 4.03%); type: functional; how it was run: as §2
# HepG2 [13] = experiment: Antiproliferative activity against human HepG2 cells assessed as cell viability at 0.5 uM measured after 5 days in presence of 25 uM palmitate by MTT assay relative to control; type: functional; settings: HepG2, 120 h, time 5 day, read-out: Activity
# How it was run: (§4)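 HepG2 treated with 0.5 μM plus 0, 10 or 25 μM palmitate for 1, 3 and 5 days. Palmitate was complexed with 5% fatty-acid-free BSA from a 5 mM solution, then diluted in serum-free DMEM to final concentration. Viability (% control) by MTT. Mean ± SD, n=3.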
# HepG2 [14] = experiment: Induction of apoptosis in human HepG2 cells assessed as nuclear fragmentation at 1 to 10 uM measured after 48 hrs by Hoechst 33258 staining based fluorescence microscopic analysis; type: functional, cell-based; settings: dose 1-10 µM
# How it was run: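 HepG2 cells exposed to varying concentrations for 48 h in 6-well plates. Stained with Hoechst 33258 in the dark for 20 min, then nuclear morphology inspected by fluorescence microscopy.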
# HepG2 [15] = experiment: Antiproliferative activity against human HepG2 cells assessed as cell viability at 0.5 uM measured after 5 days in presence of 10 uM palmitate by MTT assay relative to control; type: functional; settings: HepG2, 120 h, time 5 day, read-out: Activity; how it was run: as §4
# HepG2 [16] = experiment: Cell cycle arrest in human HepG2 cells assessed as accumulation at G0/G1 phase at 10 uM measured after 48 hrs by propidium iodide staining based flow cytometry (reference value: 56.24%); type: functional
# HepG2 [17] = experiment: Induction of apoptosis in human HepG2 cells assessed as viable cells at 5 uM measured after 48 hrs by Annexin V-FITC/propidium iodide staining based flow cytometry (reference value: 95.6%); type: functional; settings: read-out: Activity
# [18] = Cytotoxicity against HUVEC assessed as cell viability at 100 uM after 72 hrs by MTT assay relative to control; type: cell-based; settings: human, HUVEC cells, read-out: Activity
# How it was run: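 HUVEC kept in RPMI 1640 with 10% FBS at 37 °C, 5% CO2. Seeded at 3×10^3 per well and treated at 100 µM for 72 h after 24 h attachment. Viability by MTT with absorbance at 550 nm, as percent of control. Mean ± SD, n=3.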
# HepG2 [19] = experiment: Induction of apoptosis in human HepG2 cells assessed as necrotic cells at 1 uM measured after 48 hrs by Annexin V-FITC/propidium iodide staining based flow cytometry (reference value: 0.22%); type: functional; how it was run: as §2
# HepG2 [20] = experiment: Induction of apoptosis in human HepG2 cells assessed as increase in Bax expression measured after 48 hrs by Western blot analysis; type: functional, cell-based; settings: dose 1-10 µM; how it was run: as §3
# HepG2 [21] = experiment: Induction of apoptosis in human HepG2 cells assessed as early apoptotic cells at 10 uM measured after 48 hrs by Annexin V-FITC/propidium iodide staining based flow cytometry (reference value: 4.03%); type: functional; how it was run: as §2
# MDA-MB-231 [22] = experiment: Antiproliferative activity against human MDA-MB-231 cells assessed as cell growth inhibition after 72 hrs by MTT assay; type: functional, cell-based; settings: MDA-MB-231, 72 h
# How it was run: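 HepG2, A549 or MDA-MB-231 cells grown in DMEM with 10% FBS and penicillin/streptomycin at 37 °C, 5% CO2. Seeded at 3×10^3 per well, left 24 h, then exposed to a range of concentrations for 72 h. MTT added for 4 h, formazan dissolved in DMSO, absorbance read at 550 nm. Mean ± SD, n=3.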
smiles,measurement,setting,value
CC(C)(C)n1cc2c(n1)C(=O)CC1(CCN(C(=O)c3cc(-c4ccncc4)nc4ccccc34)CC1)O2,Activity,HepG2 [1],60.76%
same,Activity,HepG2 [2],Dose-dependent effect
same,inhibition,Acetyl-CoA carboxylase 1 [3],31.4%
same,inhibition of growth at 10 µM,MDA-MB-231 [4],72.2%
same,Activity,HepG2 [5],32.6%
same,CI,HepG2 [6],0.599
same,inhibition,Acetyl-CoA carboxylase 1 [7],86.2%
same,Activity,HepG2 [8],18.9%
same,Activity,HepG2 [9],Dose-dependent effect
same,Activity,HepG2 [10],Dose-dependent effect
same,Activity,HepG2 [11],Active
same,Activity,HepG2 [12],11.6%
same,viability at 0.5 µM,HepG2 [13],87.1%
same,Activity,HepG2 [14],Active
same,viability at 0.5 µM,HepG2 [15],68.9%
same,Activity,HepG2 [16],88.61%
same,viability at 5 µM,HepG2 [17],44.8%
same,"viability at 72 h, 100 µM",[18],95.2%
same,Activity,HepG2 [19],3.61%
same,Activity,HepG2 [20],Dose-dependent effect
same,Activity,HepG2 [21],41.6%
same,pIC50,MDA-MB-231 [22],5.78
